{"source": "paper PMC8414988", "about": "(Pediatric blood & cancer, 2021)", "key": {"[1]": {"assay": "Plasma pharmacokinetics, non-compartmental analysis", "type": "in vivo, human", "conditions": "for AUC(0-t) / Cmax / half-life: human, plasma, po"}, "[2]": {"conditions": "daily, 21 days followed by 7-day rest, adults; cited from earlier work"}, "[3]": {"tested_on": "progressive or refractory brain tumors", "assay": "Tumor response assessment", "type": "in vivo, human", "in_short": "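Oral once-daily dosing, 21 of 28 days, for up to 26 courses. Response by bi-dimensional MR measurement. CR: all enhancing tumor gone. PR: ≥50% reduction. Both held ≥8 weeks on stable or decreasing corticosteroids. PD: >25% increase from smallest measurement, new lesion, or neurologic worsening. Patients receiving ≥1 dose evaluable.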"}, "[4]": {"conditions": "cited from earlier work"}, "[5]": {"conditions": "cited from earlier work", "remark": "listed apart in the source"}, "[6]": {"assay": "Exposure-toxicity associations", "type": "in vivo, human", "conditions": "course 1"}, "[7]": {"conditions": "human, in vivo, 28 days"}}, "data": [{"smiles": "CC(=O)c1c(C)c2cnc(Nc3ccc(N4CCNCC4)cn3)nc2n(C2CCCC2)c1=O", "note": "[palbociclib]", "values": [{"measurement": "Cmax (mean ± SD)", "setting": "[1]; 50 mg/m^2 oral, Day 1 (single dose), N=7", "result": "69.3 ± 43.7", "unit": "ng/mL"}, {"measurement": "AUC0-Tlast (mean ± SD)", "setting": "[1]; 75 mg/m^2 oral, Day 21 (repeated doses), N=17", "result": "2219 ± 1086", "unit": "ng·h/mL"}, {"measurement": "AUC(0-t)", "setting": "[1]; 50 mg/m2, AUC0-Tlast (median (range)), 50 mg/m^2 oral, Day 1 (single dose), N=7", "result": 1160, "unit": "ng·h/mL"}, {"measurement": "AUC(0-t)", "setting": "[1]; 50 mg/m2, AUC0-Tlast (median (range)), 50 mg/m^2 oral, Day 21 (repeated doses), N=6", "result": 1230, "unit": "ng·h/mL"}, {"measurement": "Cmax", "setting": "[1]; 50 mg/m2, Cmax (median (range)), 50 mg/m^2 oral, Day 1 (single dose), N=7", "result": 54.9, "unit": "ng/mL"}, {"measurement": "Cmax", "setting": "[1]; 50 mg/m2, Cmax (median (range)), 50 mg/m^2 oral, Day 21 (repeated doses), N=6", "result": 77.2, "unit": "ng/mL"}, {"measurement": "half-life", "setting": "[1]; 50 mg/m2, Half-life (median (range)), 50 mg/m^2 oral, Day 1 (single dose), N=7", "result": 13, "unit": "h"}, {"measurement": "half-life", "setting": "[1]; 50 mg/m2, Half-life (median (range)), 50 mg/m^2 oral, Day 21 (repeated doses), N=6", "result": 17.4, "unit": "h"}, {"measurement": "AUC(0-t)", "setting": "[1]; 75 mg/m2, AUC0-Tlast (median (range)), 75 mg/m^2 oral, Day 1 (single dose), N=21", "result": 1830, "unit": "ng·h/mL"}, {"measurement": "AUC(0-t)", "setting": "[1]; 75 mg/m2, AUC0-Tlast (median (range)), 75 mg/m^2 oral, Day 21 (repeated doses), N=17", "result": 2270, "unit": "ng·h/mL"}, {"measurement": "Cmax", "setting": "[1]; 75 mg/m2, Cmax (median (range)), 75 mg/m^2 oral, Day 1 (single dose), N=21", "result": 94, "unit": "ng/mL"}, {"measurement": "half-life", "setting": "[1]; 75 mg/m2, Half-life (median (range)), 75 mg/m^2 oral, Day 1 (single dose), N=21", "result": 13.3, "unit": "h"}, {"measurement": "half-life", "setting": "[1]; 75 mg/m2, Half-life (median (range)), 75 mg/m^2 oral, Day 21 (repeated doses), N=17", "result": 14.4, "unit": "h"}, {"measurement": "AUC(0-t)", "setting": "[1]; 95 mg/m2, AUC0-Tlast (median (range)), 95 mg/m^2 oral, Day 1 (single dose), N=6", "result": 2410, "unit": "ng·h/mL"}, {"measurement": "AUC(0-t)", "setting": "[1]; 95 mg/m2, AUC0-Tlast (median (range)), 95 mg/m^2 oral, Day 21 (repeated doses), N=2", "result": 2190, "unit": "ng·h/mL"}, {"measurement": "half-life", "setting": "[1]; 95 mg/m2, Half-life (median (range)), 95 mg/m^2 oral, Day 1 (single dose), N=6", "result": 14.6, "unit": "h"}, {"measurement": "half-life", "setting": "[1]; 95 mg/m2, Half-life (median (range)), 95 mg/m^2 oral, Day 21 (repeated doses), N=2", "result": 11.3, "unit": "h"}, {"measurement": "dose dependence of mean Cmax and AUC0-Tlast", "setting": "[1]; within 50 and 95 mg/m^2, single and repeated doses", "result": "increased in proportional manner"}, {"measurement": "adult MTD", "setting": "[2]", "result": 125, "unit": "mg"}, {"measurement": "objective response", "setting": "[3]; Stratum I and II", "result": "No patients on either stratum had an objective response"}, {"measurement": "time on treatment", "setting": "[3]; Stratum II, 3 subjects (2 at 50 mg/m^2 and 1 at 75 mg/m^2)", "result": 4, "unit": "courses"}, {"measurement": "time on treatment", "setting": "[3]; one patient with GBM, 75 mg/m^2", "result": 6, "unit": "courses"}, {"measurement": "time on treatment", "setting": "[3]; one patient with anaplastic ependymoma, Stratum I, 75 mg/m^2", "result": 18, "unit": "courses"}, {"measurement": "solubility", "setting": "[4]", "result": "pH-dependent solubility"}, {"measurement": "permeability", "setting": "[5]", "result": "high permeability"}, {"measurement": "association of pharmacokinetic variables with thrombocytopenia or lymphopenia", "setting": "[6]", "result": "No association was found"}, {"measurement": "Dose limiting toxicities observed", "setting": "[7]", "result": "grade 4 neutropenia and grade 3 thrombocytopenia and dehydration"}]}]}
